Active and inactive are the calls of the source. No cut-off for these calls is given here.
System: not listed separately
Test: Down regulation of OPN expression in human MDA-MB-435 cells at 10 uM measured after 24 hrs by Western blot analysis relative to control
Format: functional
How it was run: (§1)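 MDA-MB-435 cells (1x10^6 per 6 cm plate) grown 24 h in DMEM/10% FBS with penicillin-streptomycin, 37 °C, 5% CO2, then serum-starved 24 h. Treated 24 h with compound at 10 µM against a DMSO control. Secreted OPN in serum-free supernatant run on non-reducing 10% SDS-PAGE. Lysate β-actin run on 10% SDS-PAGE. Both probed with monoclonal antibodies, read by chemiluminescence and quantified by densitometry.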
With `CC(CCC1OC(c2ccccc2)OOC1(C)C)CCn1cc(COCCNCCOCc2cn(CCC(C)CCC3OC(c4ccccc4)OOC3(C)C)nn2)nn1` (stereo unspecified) the “fold change (FC)” value was 0.11.
In the case of `CC(CCC1OC(c2ccc(F)cc2)OOC1(C)C)CCn1cc(COCCNCCOCc2cn(CCC(C)CCC3OC(c4ccc(F)cc4)OOC3(C)C)nn2)nn1` (stereo unspecified), the “fold change (FC)” value is reported as 0.17.
For `CC(CCC1OC2(CCCCC2)OOC1(C)C)CCn1cc(COCCNCCOCc2cn(CCC(C)CCC3OC4(CCCCC4)OOC3(C)C)nn2)nn1` (stereo unspecified), the “fold change (FC)” value was 0.27.
For `CC(CCC1OC(c2cccc(Br)c2)OOC1(C)C)CCn1cc(COCCNCCOCc2cn(CCC(C)CCC3OC(c4cccc(Br)c4)OOC3(C)C)nn2)nn1` (stereo unspecified), the “fold change (FC)” value was 0.26.
In the case of `CC(CCC1OC(c2ccc([N+](=O)[O-])cc2)OOC1(C)C)CCn1cc(COCCNCCOCc2cn(CCC(C)CCC3OC(c4ccc([N+](=O)[O-])cc4)OOC3(C)C)nn2)nn1` (stereo unspecified), the “fold change (FC)” value is reported as 0.28.
With `CC(CCC1OC(c2ccc(Cl)cc2)OOC1(C)C)CCn1cc(COCCNCCOCc2cn(CCC(C)CCC3OC(c4ccc(Cl)cc4)OOC3(C)C)nn2)nn1` (stereo unspecified) the “fold change (FC)” value was 0.45.
With `Cc1ccc(C2OOC(C)(C)C(CCC(C)CCn3cc(COCCNCCOCc4cn(CCC(C)CCC5OC(c6ccc(C)cc6)OOC5(C)C)nn4)nn3)O2)cc1` (stereo unspecified) the “fold change (FC)” value was 0.15.
For `CC(CCC1OC(c2ccc3c(c2)OCO3)OOC1(C)C)CCn1cc(COCCNCCOCc2cn(CCC(C)CCC3OC(c4ccc5c(c4)OCO5)OOC3(C)C)nn2)nn1` (stereo unspecified), the “fold change (FC)” value was 0.33.
For `COc1ccc(C2OOC(C)(C)C(CCC(C)CCn3cc(COCCNCCOCc4cn(CCC(C)CCC5OC(c6ccc(OC)cc6)OOC5(C)C)nn4)nn3)O2)cc1` (stereo unspecified), the “fold change (FC)” value was 0.43.

System: MDA-MB-435
Test: (§2) Down regulation of OPN expression in human MDA-MB-435 cells at 50 uM measured after 24 hrs by Western blot analysis relative to control
Format: functional
How it was run: as §1, with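 “at 50” for “at 10”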
With `CC(CCC1OC(c2ccc3c(c2)OCO3)OOC1(C)C)CCn1cc(COC2[C@H]3OCO[C@H]3CO[C@@]23COC(C)(C)O3)nn1` (stereo partly specified) the inhibition was “inactive”.
In the case of `CC(CCC1OC2(CCCCC2)OOC1(C)C)CCn1cc(COC2[C@H]3OCO[C@H]3CO[C@@]23COC(C)(C)O3)nn1` (stereo partly specified), the inhibition is reported as “inactive”.
With `CC(CCC1OC(c2ccccc2Br)OOC1(C)C)CCn1cc(-c2ccc(-c3cn(CCC(C)CCC4OC(c5ccccc5Br)OOC4(C)C)nn3)cc2)nn1` (stereo unspecified) the inhibition was “inactive”.
For `CC(CCC1OC(c2cccc3ccccc23)OOC1(C)C)CCn1cc(-c2ccc(-c3cn(CCC(C)CCC4OC(c5cccc6ccccc56)OOC4(C)C)nn3)cc2)nn1` (stereo unspecified), the inhibition was “inactive”.
With `C[C@@H]1CC[C@H]2[C@@H](C)C(=O)O[C@@H]3O[C@@]4(C)CC[C@@H]1[C@]32OO4` the inhibition was “inactive”.
For `CC(CCC1OC(c2ccco2)OOC1(C)C)CCn1cc(-c2ccc(-c3cn(CCC(C)CCC4OC(c5ccco5)OOC4(C)C)nn3)cc2)nn1` (stereo unspecified), the inhibition was “inactive”.
For `CC(CCC1OC(c2cccc3ccccc23)OOC1(C)C)CCn1cc(COC2[C@H]3OCO[C@H]3CO[C@@]23COC(C)(C)O3)nn1` (stereo partly specified), the inhibition was “inactive”.
For `COc1ccc(C2OOC(C)(C)C(CCC(C)CCn3cc(-c4ccc(-c5cn(CCC(C)CCC6OC(c7ccc(OC)cc7)OOC6(C)C)nn5)cc4)nn3)O2)cc1` (stereo unspecified), the inhibition was “inactive”.
With `Cc1ccc(C2OOC(C)(C)C(CCC(C)CCn3cc(-c4ccc(-c5cn(CCC(C)CCC6OC(c7ccc(C)cc7)OOC6(C)C)nn5)cc4)nn3)O2)cc1` (stereo unspecified) the inhibition was “inactive”.
In the case of `CC(CCC1OC(c2ccc(Cl)cc2)OOC1(C)C)CCn1cc(-c2ccc(-c3cn(CCC(C)CCC4OC(c5ccc(Cl)cc5)OOC4(C)C)nn3)cc2)nn1` (stereo unspecified), the inhibition is reported as “inactive”.
With `CC(CCC1OC(c2ccc([N+](=O)[O-])cc2)OOC1(C)C)CCn1cc(-c2ccc(-c3cn(CCC(C)CCC4OC(c5ccc([N+](=O)[O-])cc5)OOC4(C)C)nn3)cc2)nn1` (stereo unspecified) the inhibition was “inactive”.
With `Cc1ccc(C2OOC(C)(C)C(CCC(C)CCn3cc(COC4[C@H]5OCO[C@H]5CO[C@@]45COC(C)(C)O5)nn3)O2)cc1` (stereo partly specified) the inhibition was “inactive”.
In the case of `CC(CCC1OC(c2cccc(Br)c2)OOC1(C)C)CCn1cc(-c2ccc(-c3cn(CCC(C)CCC4OC(c5cccc(Br)c5)OOC4(C)C)nn3)cc2)nn1` (stereo unspecified), the inhibition is reported as “inactive”.
For `CC(CCC1OC(c2ccc3c(c2)OCO3)OOC1(C)C)CCn1cc(-c2ccc(-c3cn(CCC(C)CCC4OC(c5ccc6c(c5)OCO6)OOC4(C)C)nn3)cc2)nn1` (stereo unspecified), the inhibition was “inactive”.
In the case of `CC(CCC1OC(c2cccc([N+](=O)[O-])c2)OOC1(C)C)CCn1cc(COC2[C@H]3OCO[C@H]3CO[C@@]23COC(C)(C)O3)nn1` (stereo partly specified), the inhibition is reported as “inactive”.
In the case of `CC(CCC1OC(c2ccc([N+](=O)[O-])cc2)OOC1(C)C)CCn1cc(COC2[C@H]3OCO[C@H]3CO[C@@]23COC(C)(C)O3)nn1` (stereo partly specified), the inhibition is reported as “inactive”.
With `CC(CCC1OC(C)(c2ccc(Cl)cc2)OOC1(C)C)CCn1cc(-c2ccc(-c3cn(CCC(C)CCC4OC(C)(c5ccc(Cl)cc5)OOC4(C)C)nn3)cc2)nn1` (stereo unspecified) the inhibition was “inactive”.
With `CC(CCC1OC2(CCCCC2)OOC1(C)C)CCn1cc(-c2ccc(-c3cn(CCC(C)CCC4OC5(CCCCC5)OOC4(C)C)nn3)cc2)nn1` (stereo unspecified) the inhibition was “inactive”.
With `CC(CCC1OC(c2ccc(F)cc2)OOC1(C)C)CCn1cc(-c2ccc(-c3cn(CCC(C)CCC4OC(c5ccc(F)cc5)OOC4(C)C)nn3)cc2)nn1` (stereo unspecified) the inhibition was “inactive”.
For `CC(CCC1OC(c2ccc(F)cc2)OOC1(C)C)CCn1cc(COC2[C@H]3OCO[C@H]3CO[C@@]23COC(C)(C)O3)nn1` (stereo partly specified), the inhibition was “inactive”.
In the case of `CC(CCC1OC(c2ccccc2Br)OOC1(C)C)CCn1cc(COC2[C@H]3OCO[C@H]3CO[C@@]23COC(C)(C)O3)nn1` (stereo partly specified), the inhibition is reported as “inactive”.

System: not listed separately
Test: as §2
Format: functional
How it was run: as §1, with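 “at 50” for “at 10”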
In the case of `C[C@@H]1CC[C@H]2[C@@H](C)C(O)O[C@@H]3O[C@]4(C)CC[C@@H]1[C@]32OO4` (stereo partly specified), the “fold change (FC)” value is reported as 0.45.
In the case of `C[C@@H]1CC[C@H]2[C@@H](C)C(OCc3cn(Cc4ccccc4)nn3)O[C@@H]3O[C@]4(C)CC[C@@H]1[C@]32OO4` (stereo partly specified), the “fold change (FC)” value is reported as 0.3.
In the case of `CC(CCC1OC(c2ccc(Cl)cc2)OOC1(C)C)CCn1cc(COC2[C@H]3OCO[C@H]3CO[C@@]23COC(C)(C)O3)nn1` (stereo partly specified), the “fold change (FC)” value is reported as 0.15.
For `COc1ccc(C2OOC(C)(C)C(CCC(C)CCn3cc(COC4[C@H]5OCO[C@H]5CO[C@@]45COC(C)(C)O5)nn3)O2)cc1` (stereo partly specified), the “fold change (FC)” value was 0.2.
In the case of `CC(CCC1OC(c2ccco2)OOC1(C)C)CCn1cc(COC2[C@H]3OCO[C@H]3CO[C@@]23COC(C)(C)O3)nn1` (stereo partly specified), the “fold change (FC)” value is reported as 0.12.
In the case of `CC(CCC1OC(c2cccc(Br)c2)OOC1(C)C)CCn1cc(COC2[C@H]3OCO[C@H]3CO[C@@]23COC(C)(C)O3)nn1` (stereo partly specified), the “fold change (FC)” value is reported as 0.15.
